Reference: ChEMBL document CHEMBL4325826, “Identification of a Selective, Non-Prostanoid EP2 Receptor Agonist for the Treatment of Glaucoma: Omidenepag and its Prodrug Omidenepag Isopropyl” (J Med Chem, 2018)
Blank lines part the entries; values can stand above or below the molecule they belong to. Active and inactive are the calls of the source. The rule behind the calls is not given here.

Assays:
[1] = target: T1, Prostaglandin E2 receptor EP2 subtype (Homo sapiens, UniProt P43116); assay: Agonist activity at recombinant human EP2 receptor expressed in HEK293 cells assessed as induction of cAMP accumulation after 30 mins; type: functional, cell-based
T1 sequence (P43116 whole entry): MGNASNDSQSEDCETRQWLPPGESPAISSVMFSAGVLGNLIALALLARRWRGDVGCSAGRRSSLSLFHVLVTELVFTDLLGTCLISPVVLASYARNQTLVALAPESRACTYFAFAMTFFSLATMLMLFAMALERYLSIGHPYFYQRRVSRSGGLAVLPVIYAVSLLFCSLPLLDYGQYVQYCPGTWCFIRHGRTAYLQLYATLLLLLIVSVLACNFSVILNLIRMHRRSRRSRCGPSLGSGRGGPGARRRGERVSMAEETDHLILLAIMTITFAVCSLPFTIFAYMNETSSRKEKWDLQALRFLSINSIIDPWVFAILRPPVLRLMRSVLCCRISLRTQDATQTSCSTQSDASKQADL
How it was run: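 HEK293 cells stably expressing h-EP2 grown in MEM with 10% FBS, seeded at 2 × 10^4 cells/well. Next day switched to serum-free MEM with 500 µM IBMX (final) for 30 min at 37 °C, then test compound in DMSO added for 30 min at 37 °C. Cells lysed, cAMP quantified by EIA or HTRF kit.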

[2] = target: T1, Prostaglandin E2 receptor EP2 subtype; assay: Displacement of [3H]prostaglandin E2 from human EP2 receptor expressed in HEK293 cell membranes after 60 mins by liquid scintillation counting
[3] = target: T2, Prostaglandin E2 receptor EP3 subtype (Homo sapiens, UniProt P43115); assay: Displacement of [3H]prostaglandin E2 from recombinant human full length EP3 receptor expressed in Chem-1 cell membranes after 60 mins by liquid scintillation counting
T2 sequence (P43115 whole entry): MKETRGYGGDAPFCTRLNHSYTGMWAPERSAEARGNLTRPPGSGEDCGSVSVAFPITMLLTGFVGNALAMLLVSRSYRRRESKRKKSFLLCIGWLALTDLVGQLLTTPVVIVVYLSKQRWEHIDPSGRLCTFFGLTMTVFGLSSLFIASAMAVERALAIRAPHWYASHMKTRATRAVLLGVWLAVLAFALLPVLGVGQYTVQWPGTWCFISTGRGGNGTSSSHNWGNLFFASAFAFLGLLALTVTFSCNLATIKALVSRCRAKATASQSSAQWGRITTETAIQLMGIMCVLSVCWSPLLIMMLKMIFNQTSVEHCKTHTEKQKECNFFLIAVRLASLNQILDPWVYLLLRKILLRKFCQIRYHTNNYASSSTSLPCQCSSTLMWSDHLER

Cytochrome P450 2C19 = Cytochrome P450 2C19 (Homo sapiens, UniProt P33261); assay: Inhibition of recombinant human CYP2C19 using 3-cyano-7-ethoxycoumarin fluorescent substrate in presence of NADPH-generating system after 15 mins; type: ADME
Sequence of Cytochrome P450 2C19 (P33261 whole entry, canonical isoform): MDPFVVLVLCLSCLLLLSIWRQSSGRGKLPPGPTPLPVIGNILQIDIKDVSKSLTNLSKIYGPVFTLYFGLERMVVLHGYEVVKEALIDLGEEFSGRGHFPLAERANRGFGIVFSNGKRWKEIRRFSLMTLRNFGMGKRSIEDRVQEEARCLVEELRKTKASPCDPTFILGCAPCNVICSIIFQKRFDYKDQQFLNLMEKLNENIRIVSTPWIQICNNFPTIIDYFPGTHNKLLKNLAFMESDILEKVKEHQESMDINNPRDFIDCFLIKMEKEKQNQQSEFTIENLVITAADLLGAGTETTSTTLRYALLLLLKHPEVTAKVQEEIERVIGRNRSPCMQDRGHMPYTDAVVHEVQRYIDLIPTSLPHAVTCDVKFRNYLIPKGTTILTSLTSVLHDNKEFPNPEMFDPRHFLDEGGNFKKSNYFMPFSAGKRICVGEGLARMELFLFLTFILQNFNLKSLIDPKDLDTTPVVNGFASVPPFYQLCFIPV
How it was run: (§1)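 Each recombinant human CYP isoform (3A4, 2D6, 2C9, 2C19, 1A2) tested for inhibition by compound.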

Cynomolgus monkey [4] = assay: Reduction of intraocular pressure in ocular normotensive cynomolgus monkey at 0.3 to 1% administered topically to the eyes once daily at around 5 pm from day 1 to day 14 and measured at 10 am at day 8 and 15 post dose; details: Macaca fascicularis
[5] = target: T1, Prostaglandin E2 receptor EP2 subtype; assay: Potency index, ratio of CP-533,536 EC50 to compound EC50 for recombinant human EP2 receptor expressed in HEK293 cells by cAMP accumulation assay; type: functional, cell-based
Cytochrome P450 1A2 [6] = target: T3, Cytochrome P450 1A2 (Homo sapiens, UniProt P05177); assay: Inhibition of recombinant human CYP1A2 using 3-cyano-7-ethoxycoumarin fluorescent substrate in presence of NADPH-generating system after 15 mins; type: ADME; how it was run: as §1
T3 sequence (P05177 whole entry): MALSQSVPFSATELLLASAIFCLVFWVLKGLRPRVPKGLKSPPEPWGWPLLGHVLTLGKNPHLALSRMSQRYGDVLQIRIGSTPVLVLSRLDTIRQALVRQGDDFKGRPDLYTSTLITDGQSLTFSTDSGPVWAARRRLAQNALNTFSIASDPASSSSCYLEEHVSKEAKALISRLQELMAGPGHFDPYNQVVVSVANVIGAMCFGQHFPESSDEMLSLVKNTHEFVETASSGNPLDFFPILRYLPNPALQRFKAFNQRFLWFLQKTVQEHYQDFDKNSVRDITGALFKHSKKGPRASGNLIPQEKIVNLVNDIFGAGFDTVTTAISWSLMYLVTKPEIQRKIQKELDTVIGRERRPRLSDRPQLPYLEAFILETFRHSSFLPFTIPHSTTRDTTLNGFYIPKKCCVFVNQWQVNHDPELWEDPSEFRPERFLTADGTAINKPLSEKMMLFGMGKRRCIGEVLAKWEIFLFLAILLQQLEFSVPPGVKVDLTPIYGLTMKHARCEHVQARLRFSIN

[7] = target: Prostaglandin E2 receptor EP4 subtype (Homo sapiens, UniProt P35408); assay: Displacement of [3H]prostaglandin E2 from recombinant human full length EP4 receptor expressed in Chem-1 cell membranes after 60 mins by liquid scintillation counting
Sequence of Prostaglandin E2 receptor EP4 subtype (P35408 whole entry): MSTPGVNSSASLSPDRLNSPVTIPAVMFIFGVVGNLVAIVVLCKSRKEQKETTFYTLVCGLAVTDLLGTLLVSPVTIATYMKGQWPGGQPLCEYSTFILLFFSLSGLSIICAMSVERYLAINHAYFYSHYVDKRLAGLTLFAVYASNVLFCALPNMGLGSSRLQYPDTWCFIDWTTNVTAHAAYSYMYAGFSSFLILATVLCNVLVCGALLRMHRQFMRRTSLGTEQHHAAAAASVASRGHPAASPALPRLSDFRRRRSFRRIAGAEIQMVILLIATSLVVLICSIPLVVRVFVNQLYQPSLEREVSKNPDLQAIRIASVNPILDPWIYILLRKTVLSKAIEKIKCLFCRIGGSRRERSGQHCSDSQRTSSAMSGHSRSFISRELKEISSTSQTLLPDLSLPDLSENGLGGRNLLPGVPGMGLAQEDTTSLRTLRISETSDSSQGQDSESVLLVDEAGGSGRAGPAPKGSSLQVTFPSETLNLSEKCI

[8] = target: T4, Prostaglandin E2 receptor EP1 subtype (Homo sapiens, UniProt P34995); assay: Displacement of [3H]prostaglandin E2 from recombinant human full length EP1 receptor expressed in Chem-1 cell membranes after 60 mins by liquid scintillation counting
T4 sequence (P34995 whole entry): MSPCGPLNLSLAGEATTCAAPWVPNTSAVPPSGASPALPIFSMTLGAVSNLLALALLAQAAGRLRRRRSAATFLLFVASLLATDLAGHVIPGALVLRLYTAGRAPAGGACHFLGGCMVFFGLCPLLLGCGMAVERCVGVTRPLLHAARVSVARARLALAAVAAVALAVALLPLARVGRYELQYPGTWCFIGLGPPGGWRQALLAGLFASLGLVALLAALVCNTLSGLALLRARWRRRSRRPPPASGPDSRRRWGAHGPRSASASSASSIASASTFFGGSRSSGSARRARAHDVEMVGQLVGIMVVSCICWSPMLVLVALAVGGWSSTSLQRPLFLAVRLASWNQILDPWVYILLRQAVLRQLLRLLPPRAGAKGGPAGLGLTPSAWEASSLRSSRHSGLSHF

[9] = Apparent permeability from apical side at pH 7.4 to basolateral side at pH 7.4 in human Caco2 cells a 10 uM after 30 to 120 mins by HPLC-MS analysis; type: ADME, cell-based; details: Caco-2, pH 7.4
[10] = Apparent permeability of the compound at 100 uM after 5 hrs by PAMPA; type: ADME
[11] = Drug metabolism in human liver microsomes assessed as metabolic rate at 10 uM after 30 mins by HPLC-MS analysis; type: ADME, Microsome; details: 0.5 h
Cytochrome P450 1A2 [12] = target: T3, Cytochrome P450 1A2; assay: Induction of CYP1A2 in human Fa2N-4 cells up to 100 uM using phenacetin as substrate incubated for 24 hrs followed by compound replacement for every 24 hrs during 72 hrs incubation period followed by substrate addition for 4 hrs by LC-MS analysis; type: ADME, cell-based
How it was run: (§2)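 Human Fa2N-4 cells exposed to compound to assess CYP3A4 and CYP1A2 induction. Five concentrations, single experiment in triplicate.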

Cytochrome P450 3A4 [13] = target: T5, Cytochrome P450 3A4 (Homo sapiens, UniProt P08684); assay: Induction of CYP3A4 in human Fa2N-4 cells up to 100 uM using testosterone as substrate incubated for 24 hrs followed by compound replacement for every 24 hrs during 72 hrs incubation period followed by substrate addition for 4 hrs by LC-MS analysis; type: ADME, cell-based; how it was run: as §2
T5 sequence (P08684 whole entry): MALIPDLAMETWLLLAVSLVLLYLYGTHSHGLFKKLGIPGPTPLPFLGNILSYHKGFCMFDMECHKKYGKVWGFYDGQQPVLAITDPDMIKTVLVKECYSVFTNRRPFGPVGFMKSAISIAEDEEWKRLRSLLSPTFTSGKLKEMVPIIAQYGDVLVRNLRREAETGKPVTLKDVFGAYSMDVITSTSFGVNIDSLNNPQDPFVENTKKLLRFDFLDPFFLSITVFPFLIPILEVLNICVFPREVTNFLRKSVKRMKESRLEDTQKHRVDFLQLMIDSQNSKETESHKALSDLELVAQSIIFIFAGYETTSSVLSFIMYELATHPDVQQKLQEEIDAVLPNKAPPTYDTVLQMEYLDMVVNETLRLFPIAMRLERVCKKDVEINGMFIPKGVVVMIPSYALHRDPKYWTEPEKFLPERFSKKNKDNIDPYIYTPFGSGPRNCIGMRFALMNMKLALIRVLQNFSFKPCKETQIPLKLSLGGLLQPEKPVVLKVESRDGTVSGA

[14] = Apparent permeability from apical side at pH 6.5 to basolateral side at pH 7.4 in human Caco2 cells a 10 uM after 30 to 120 mins by HPLC-MS analysis; type: ADME, cell-based; details: Caco-2, pH 6.5
Cytochrome P450 2C9 = Cytochrome P450 2C9 (Homo sapiens, UniProt P11712); assay: Inhibition of recombinant human CYP2C9 using 7-methoxy-4-(trifluoromethyl)coumarin fluorescent substrate in presence of NADPH-generating system after 15 mins; type: ADME; how it was run: as §1
Sequence of Cytochrome P450 2C9 (P11712 whole entry): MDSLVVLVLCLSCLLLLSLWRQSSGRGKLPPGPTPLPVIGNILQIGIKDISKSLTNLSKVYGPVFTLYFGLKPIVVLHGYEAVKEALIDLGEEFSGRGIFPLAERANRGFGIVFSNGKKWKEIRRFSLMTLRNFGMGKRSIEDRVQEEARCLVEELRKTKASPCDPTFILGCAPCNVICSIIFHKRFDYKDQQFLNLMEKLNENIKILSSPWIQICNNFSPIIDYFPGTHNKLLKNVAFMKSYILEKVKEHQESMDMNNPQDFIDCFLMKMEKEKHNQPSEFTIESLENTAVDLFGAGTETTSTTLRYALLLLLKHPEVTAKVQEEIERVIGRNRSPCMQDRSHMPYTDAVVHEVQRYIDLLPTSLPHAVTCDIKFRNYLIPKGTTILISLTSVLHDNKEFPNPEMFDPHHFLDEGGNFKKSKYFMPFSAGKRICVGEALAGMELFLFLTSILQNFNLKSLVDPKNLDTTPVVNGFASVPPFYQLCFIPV

Cytochrome P450 2D6 = Cytochrome P450 2D6 (Homo sapiens, UniProt P10635); assay: Inhibition of recombinant human CYP2D6 using 3-(2-(N,N-diethyl-N-methylammonium)ethyl)-7-methoxy-4-methylcoumariniodide fluorescent substrate in presence of NADPH-generating system after 15 mins; type: ADME; how it was run: as §1
Sequence of Cytochrome P450 2D6 (P10635 whole entry): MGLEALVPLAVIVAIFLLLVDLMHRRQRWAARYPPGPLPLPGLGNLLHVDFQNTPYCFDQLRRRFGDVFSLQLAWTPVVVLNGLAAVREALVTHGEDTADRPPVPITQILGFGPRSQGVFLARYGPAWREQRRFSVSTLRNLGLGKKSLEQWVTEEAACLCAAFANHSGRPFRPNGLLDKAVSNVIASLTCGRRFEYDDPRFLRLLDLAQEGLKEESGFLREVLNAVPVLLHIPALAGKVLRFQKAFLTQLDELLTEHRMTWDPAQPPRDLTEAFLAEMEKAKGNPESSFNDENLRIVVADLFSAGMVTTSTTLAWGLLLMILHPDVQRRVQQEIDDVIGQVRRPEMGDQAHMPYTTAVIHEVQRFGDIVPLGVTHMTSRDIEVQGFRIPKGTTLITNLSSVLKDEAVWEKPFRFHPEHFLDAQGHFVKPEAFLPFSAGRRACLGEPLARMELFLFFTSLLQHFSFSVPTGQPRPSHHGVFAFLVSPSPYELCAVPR

Cytochrome P450 3A4 [15] = target: T5, Cytochrome P450 3A4; assay: Inhibition of recombinant human CYP3A4 using 7-benzyloxyquinoline fluorescent substrate in presence of NADPH-generating system after 15 mins; type: ADME; how it was run: as §1
Cynomolgus monkey [16] = assay: Reduction of intraocular pressure in ocular normotensive cynomolgus monkey at 0.01% administered topically to the eyes once daily at around 5 pm from day 1 to day 14 and measured at 10 am at day 8 and 15 post dose; details: Macaca fascicularis
Cynomolgus monkey [17] = assay: Reduction of intraocular pressure in ocular normotensive cynomolgus monkey administered topically to the eyes once daily at around 5 pm from day 1 to day 14 and measured at […] at day 8 and 15 post dose; type: functional, organism-based; details: Macaca fascicularis

Structure (SMILES): CC(C)(C)c1ccc(CN(Cc2cccc3oc(C(=O)O)cc23)S(=O)(=O)c2cccnc2)cc1
Ki [2]: 15 nM

Structure (SMILES): CC(C)(C)c1ccc(CN(Cc2ccc3ccn(CC(=O)O)c3c2)S(=O)(=O)c2cccnc2)cc1
EC50 [1]: > 1000 nM

Structure (SMILES): O=C(O)CNc1cccc(CN(Cc2ccc(C(F)(F)F)cc2)S(=O)(=O)c2cccnc2)n1
EC50 [1]: 119 nM

Structure (SMILES): CN(CC(=O)O)c1cccc(CN(Cc2ccc(C(C)(C)C)cc2)S(=O)(=O)c2cccnc2)n1
EC50 [1]: 283 nM

Structure (SMILES): CC(C)(C)c1ccc(CN(Cc2csc(NCC(=O)O)n2)S(=O)(=O)c2cccnc2)cc1
EC50 [1]: 360 nM

Structure (SMILES): CC(C)(C)c1ccc(CN(Cc2cccc(NCC(=O)O)n2)S(=O)(=O)c2ccccc2Cl)cc1
EC50 [1]: > 1000 nM

Structure (SMILES): CC(C)(C)C1CCC(CN(Cc2cccc(NCC(=O)O)n2)S(=O)(=O)c2cccnc2)CC1 (stereo unspecified)
EC50 [1]: 649 nM

Structure (SMILES): CC(C)(C)c1ccc(CN(Cc2cccc(NCC(=O)O)n2)S(=O)(=O)c2cccc(Cl)c2)cc1
EC50 [1]: 620 nM

Structure (SMILES): CC(C)(C)c1ccc(CN(Cc2ccc3cc(C(=O)O)oc3c2)S(=O)(=O)c2cccnc2)cc1
Ki [2]: 433 nM

Structure (SMILES): CC(C)(C)c1ccc(CN(Cc2ccnc(NCC(=O)O)c2)S(=O)(=O)c2cccnc2)cc1
EC50 [1]: > 1000 nM

Structure (SMILES): CC(C)OC(=O)CNc1cccc(CN(Cc2ccc(-n3cccn3)cc2)S(=O)(=O)c2cccnc2)n1 [OMIDENEPAG ISOPROPYL]
IC50 [3]: > 10 µM | IC50 [2]: 4180 nM | Activity (Cynomolgus monkey [16]): Active | IC50 [7]: > 10 µM | Activity (Cynomolgus monkey [17]): Dose-dependent effect | IC50 [8]: > 10 µM | Papp at 5 h, 100 µM [10]: 28 ×10⁻⁶ cm/s

Structure (SMILES): CCCCC[C@H](O)/C=C/[C@H]1[C@H](O)CC(=O)[C@@H]1C/C=C\CCCC(=O)O [DINOPROSTONE]
IC50 [8]: < 0.03 µM

Structure (SMILES): CC(C)(C)c1ccc(CN(Cc2cc(NCC(=O)O)ccn2)S(=O)(=O)c2cccnc2)cc1
EC50 [1]: > 1000 nM

Structure (SMILES): O=C(O)CNc1cccc(CN(Cc2ccc(-c3ccnnc3)cc2)S(=O)(=O)c2cccnc2)n1
EC50 [1]: 307 nM

Now from value to molecule, other results behind:

EC50 [1]: 43 nM
Structure (SMILES): O=C(O)CNc1cccc(CN(Cc2ccc(-n3cncn3)cc2)S(=O)(=O)c2cccnc2)n1

EC50 [1]: 1.6 nM
Structure (SMILES): O=C(O)CNc1cccc(CN(Cc2ccc(-c3ccccn3)cc2)S(=O)(=O)c2cccnc2)n1

EC50 [1]: 109 nM
Structure (SMILES): CC(C)(C)c1cccc(CN(Cc2cccc(NCC(=O)O)n2)S(=O)(=O)c2cccnc2)c1

EC50 [1]: 75 nM
Structure (SMILES): O=C(O)CNc1cccc(CN(Cc2ccc(-c3ccc(Cl)cc3)cc2)S(=O)(=O)c2cccnc2)n1

EC50 [1]: 118 nM
Structure (SMILES): O=C(O)CNc1cccc(CN(CCCCCc2ccccc2)S(=O)(=O)c2cccnc2)n1

EC50 [1]: 35 nM
Structure (SMILES): O=C(O)CNc1cccc(CN(Cc2ccc(-c3ccc(F)cc3)cc2)S(=O)(=O)c2cccnc2)n1

EC50 [1]: 13 nM
Structure (SMILES): CCC1(c2ccc(CN(Cc3cccc(NCC(=O)O)n3)S(=O)(=O)c3cccnc3)cc2)CCC1

IC50 [3]: > 10 µM | IC50 (Cytochrome P450 2C19): > 20 µM | EC50 [1]: 1.1 nM | IC50 [2]: 10 nM | Ratio EC50 [5]: > 10 | IC50 (Cytochrome P450 1A2 [6]): > 20 µM | IC50 [7]: 5.48 µM | IC50 [8]: > 10 µM | Papp A→B at 10 µM [9]: 0.28 ×10⁻⁶ cm/s | Papp at 5 h, 100 µM [10]: 0.9 ×10⁻⁶ cm/s | Drug metabolism [11]: 57 pmol/min/mg | Activity (Cytochrome P450 1A2 [12]): Not Active | Activity (Cytochrome P450 3A4 [13]): Not Active | Papp A→B at 10 µM [14]: 0.59 ×10⁻⁶ cm/s | IC50 (Cytochrome P450 2C9): > 20 µM | IC50 (Cytochrome P450 2D6): > 20 µM | IC50 (Cytochrome P450 3A4 [15]): > 20 µM
Structure (SMILES): O=C(O)CNc1cccc(CN(Cc2ccc(-n3cccn3)cc2)S(=O)(=O)c2cccnc2)n1 [OMIDENEPAG]
Activity (Cynomolgus monkey [4]): Active

EC50 [1]: 91 nM
Structure (SMILES): CC(C)(C)c1ccc(CN(Cc2cccc(NCC(=O)O)n2)S(C)(=O)=O)cc1

EC50 [1]: 19 nM
Structure (SMILES): COc1ccc(S(=O)(=O)N(Cc2ccc(C(C)(C)C)cc2)Cc2cccc(NCC(=O)O)n2)cc1

EC50 [1]: 83 nM
Structure (SMILES): CC(C)(C)c1ccc(CN(Cc2cccc(NCCC(=O)O)n2)S(=O)(=O)c2cccnc2)cc1

EC50 [1]: 45 nM
Structure (SMILES): CC(C)(C)c1ccc(CN(Cc2cccc(NCC(=O)O)n2)S(=O)(=O)c2ccccc2F)cc1

EC50 [1]: 29 nM
Structure (SMILES): O=C(O)CNc1cccc(CN(Cc2ccc(C3CCCCC3)cc2)S(=O)(=O)c2cccnc2)n1

EC50 [1]: 18 nM
Structure (SMILES): CC(C)C1(c2ccc(CN(Cc3cccc(NCC(=O)O)n3)S(=O)(=O)c3cccnc3)cc2)CC1
